Measurements published in ChEMBL document CHEMBL4138096, “Design, synthesis, molecular docking and cytotoxic evaluation of novel 2-furybenzimidazoles as VEGFR-2 inhibitors” (Eur J Med Chem, 2017).

Legend:
[1] = test system: MCF7; assay: Cytotoxicity against human MCF7 cells assessed as reduction in cell viability after 48 hrs by SRB assay; type: functional, cell-based; details: MCF7, 48 h
Summary of the method: (§1)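 Cells seeded and allowed to attach 24 h, then exposed to compound at […] for 48 h at 37 °C, 5% CO2. Fixed, stained with sulforhodamine B, bound dye released in Tris EDTA and read on ELISA reader. IC50 taken from survival curve (surviving fraction vs concentration); mean of four independent experiments.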

[2] = test system: MCF7; assay: Inhibition of VEGFR2 protein expression in human MCF7 cells at cytotoxic IC50 after 24 hrs by ELISA relative to untreated control; type: functional
Summary of the method: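 MCF-7 cells treated with compound in DMSO for 24 h at 37 °C, humidified 5% CO2. Cells were harvested and homogenised in saline. VEGFR-2 in homogenate was measured by double-antibody sandwich ELISA (monoclonal capture, biotinylated goat polyclonal detection, avidin-biotin-peroxidase, TMB, OD 451 nm). Levels (ng/ml) came from a standard curve as duplicate determinations, and % change was taken versus untreated cells.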

[3] = test system: HepG2; assay: Cytotoxicity against human HepG2 cells assessed as reduction in cell viability after 48 hrs by SRB assay; type: functional, cell-based; details: HepG2, 48 h; summary of the method: as §1
[4] = biological target: Vascular endothelial growth factor receptor 2 (Homo sapiens, UniProt P35968); assay: Inhibition of human VEGFR2 using TMB substrate by ELISA
Sequence of Vascular endothelial growth factor receptor 2 (P35968 whole entry): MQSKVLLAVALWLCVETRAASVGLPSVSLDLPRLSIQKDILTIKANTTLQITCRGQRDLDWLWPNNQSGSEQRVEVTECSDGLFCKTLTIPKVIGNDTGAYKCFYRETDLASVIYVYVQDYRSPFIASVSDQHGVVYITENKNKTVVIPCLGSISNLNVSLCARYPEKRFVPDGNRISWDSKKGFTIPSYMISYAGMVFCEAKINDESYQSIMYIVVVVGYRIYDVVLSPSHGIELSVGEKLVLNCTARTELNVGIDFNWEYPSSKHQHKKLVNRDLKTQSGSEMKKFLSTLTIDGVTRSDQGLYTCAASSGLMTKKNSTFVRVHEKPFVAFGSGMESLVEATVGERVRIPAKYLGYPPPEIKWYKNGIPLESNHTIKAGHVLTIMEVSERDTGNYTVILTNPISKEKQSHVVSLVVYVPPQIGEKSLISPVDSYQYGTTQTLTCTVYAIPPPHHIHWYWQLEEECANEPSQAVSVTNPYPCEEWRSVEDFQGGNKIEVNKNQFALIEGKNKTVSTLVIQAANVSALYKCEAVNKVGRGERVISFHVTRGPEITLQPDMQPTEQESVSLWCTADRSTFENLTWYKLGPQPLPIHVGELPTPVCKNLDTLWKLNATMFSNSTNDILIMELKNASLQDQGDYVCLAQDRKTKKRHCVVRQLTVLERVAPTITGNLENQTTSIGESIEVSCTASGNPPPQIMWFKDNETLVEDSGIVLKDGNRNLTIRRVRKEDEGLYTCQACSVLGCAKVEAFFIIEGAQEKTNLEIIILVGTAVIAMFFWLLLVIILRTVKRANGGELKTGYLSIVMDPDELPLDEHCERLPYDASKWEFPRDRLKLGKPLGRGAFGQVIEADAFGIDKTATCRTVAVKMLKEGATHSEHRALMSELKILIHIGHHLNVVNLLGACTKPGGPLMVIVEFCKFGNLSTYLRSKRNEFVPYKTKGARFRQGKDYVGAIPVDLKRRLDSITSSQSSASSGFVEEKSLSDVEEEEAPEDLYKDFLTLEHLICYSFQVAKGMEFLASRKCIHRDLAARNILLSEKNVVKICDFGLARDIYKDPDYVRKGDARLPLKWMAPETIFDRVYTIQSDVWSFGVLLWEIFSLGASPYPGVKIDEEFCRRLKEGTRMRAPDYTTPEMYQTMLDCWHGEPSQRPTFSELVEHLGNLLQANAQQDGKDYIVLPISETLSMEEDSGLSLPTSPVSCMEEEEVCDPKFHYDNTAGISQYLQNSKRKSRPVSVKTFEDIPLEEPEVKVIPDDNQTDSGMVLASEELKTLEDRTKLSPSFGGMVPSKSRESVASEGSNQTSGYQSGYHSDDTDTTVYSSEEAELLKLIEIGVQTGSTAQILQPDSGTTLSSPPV

For Cc1ccc(-c2nc3ccccc3[nH]2)o1, the IC50 [1] was 55.6 µM and the “inhibition (INH)” value [2] was 39%.

CCOC(=O)Cn1c(-c2ccco2)nc2ccccc21 was tested, and the IC50 [1] was 57.3 µM, the IC50 [3] was over 185 µM and the “inhibition (INH)” value [2] was 57%.

For CCOC(=O)Cn1c(-c2ccc(C)o2)nc2ccccc21, the IC50 [1] was 63.5 µM, the IC50 [3] was over 176 µM and the “inhibition (INH)” value [2] was 25%.

With NNC(=O)Cn1c(-c2ccco2)nc2ccccc21 the IC50 [3] was over 195 µM and the “inhibition (INH)” value [2] was 19%.

With Cc1ccc(-c2nc3ccccc3n2CC(=O)NN)o1 the IC50 [1] was 68.3 µM, the IC50 [3] was over 185 µM and the “inhibition (INH)” value [2] was 24%.

For Cc1ccc(-c2nc3ccccc3n2Cc2nnco2)o1, the IC50 [1] was over 177 µM and the IC50 [3] was 132 µM.

For O=C1CS/C(=C/n2c(-c3ccco3)nc3ccccc32)N1, the IC50 [1] was 29.1 µM, the IC50 [3] was 31.1 µM and the “inhibition (INH)” value [2] was 86%.

Cc1ccc(-c2nc3ccccc3n2C(=O)n2c(-c3ccc(C)o3)nc3ccccc32)o1 was tested, and the IC50 [1] was 58.3 µM, the IC50 [3] was over 118 µM and the “inhibition (INH)” value [2] was 9%.

N#CCn1c(-c2ccco2)nc2ccccc21 was tested, and the IC50 [1] was 88.1 µM, the IC50 [3] was 88.1 µM and the “inhibition (INH)” value [2] was 39%.

N#C/C(=C1/SCC(=O)N1c1ccccc1)n1c(-c2ccco2)nc2ccccc21 was tested, and the IC50 [1] was 55.9 µM, the IC50 [3] was 39.6 µM and the “inhibition (INH)” value [2] was 55%.

For SC1=NNCC(n2c(-c3ccco3)nc3ccccc32)=N1, the IC50 [1] was 60.5 µM, the IC50 [3] was 62.1 µM and the “inhibition (INH)” value [2] was 40%.

For O=C(CCl)n1c(-c2ccco2)nc2ccccc21, the IC50 [1] was 60.9 µM, the IC50 [3] was 60.9 µM and the “inhibition (INH)” value [2] was 40%.

In the case of O=C(Cn1c(-c2ccco2)nc2ccccc21)N/N=C/c1ccccc1Cl, the IC50 [1] is reported as 26.1 µM, the IC50 [3] is reported as 25.9 µM and the IC50 [4] is reported as 0.64 µM. The “inhibition (INH)” value [2] was 94%.

With O=C(O)Cn1c(-c2ccco2)nc2ccccc21 the IC50 [1] was 63.1 µM, the IC50 [3] was 149 µM and the “inhibition (INH)” value [2] was 61%.

For CCOC(=O)CSc1nnc(Cn2c(-c3ccco3)nc3ccccc32)s1, the IC50 [1] was 28.5 µM, the IC50 [3] was 62.1 µM and the “inhibition (INH)” value [2] was 92%.

ClC(Cl)(Cl)c1nnc(Cn2c(-c3ccco3)nc3ccccc32)o1 was tested, and the IC50 [1] was over 131 µM and the IC50 [3] was 85.6 µM.

With COC(=O)Cn1c(-c2ccc(C)o2)nc2ccccc21 the IC50 [1] was 87 µM, the IC50 [3] was over 185 µM and the “inhibition (INH)” value [2] was 38%.

With NC(=O)Cn1c(-c2ccco2)nc2ccccc21 the IC50 [1] was 118 µM, the IC50 [3] was 157 µM and the “inhibition (INH)” value [2] was 13%.

With NC(=O)/C(=C\c1ccccc1Cl)n1c(-c2ccco2)nc2ccccc21 the IC50 [1] was 40 µM, the IC50 [3] was 44.8 µM and the “inhibition (INH)” value [2] was 57%.

N=C(Cn1c(-c2ccco2)nc2ccccc21)NN was tested, and the IC50 [1] was 53.1 µM, the IC50 [3] was 74.5 µM and the “inhibition (INH)” value [2] was 27%.

Cc1ccc(-c2nc3ccccc3n2C(=O)C(=O)n2c(-c3ccc(C)o3)nc3ccccc32)o1 was tested, and the IC50 [1] was 65.6 µM, the IC50 [3] was over 111 µM and the “inhibition (INH)” value [2] was 17%.

c1ccc2[nH]c(-c3ccc(CN4CCOCC4)o3)nc2c1 was tested, and the IC50 [1] was 55.5 µM, the IC50 [3] was 128 µM and the “inhibition (INH)” value [2] was 58%.

Cc1ccc(-c2nc3ccccc3n2CC(=O)N/N=C/c2ccccc2Cl)o1 was tested, and the IC50 [1] was 21.2 µM, the IC50 [3] was 22.6 µM and the IC50 [4] was 1.26 µM. The “inhibition (INH)” value [2] was 96%.

With NNC(=O)CSc1nnc(Cn2c(-c3ccco3)nc3ccccc32)s1 the IC50 [1] was 21.4 µM, the IC50 [3] was 26.9 µM and the IC50 [4] was 1.41 µM. The “inhibition (INH)” value [2] was 96%.

N=C1N=C(n2c(-c3ccco3)nc3ccccc32)CN1 was tested, and the IC50 [1] was 93 µM, the IC50 [3] was 63.5 µM and the “inhibition (INH)” value [2] was 22%.

For COC(=O)Cn1c(-c2ccco2)nc2ccccc21, the IC50 [1] was 80.6 µM, the IC50 [3] was 67.3 µM and the “inhibition (INH)” value [2] was 61%.

Cc1ccc(-c2nc3ccccc3n2CC(=O)O)o1 was tested, and the IC50 [1] was 139 µM, the IC50 [3] was over 195 µM and the “inhibition (INH)” value [2] was 20%.

For NC(=O)/C(=C\c1ccccc1)n1c(-c2ccco2)nc2ccccc21, the IC50 [1] was 38.6 µM, the IC50 [3] was 63 µM and the “inhibition (INH)” value [2] was 80%.

S=c1[nH]nc(Cn2c(-c3ccco3)nc3ccccc32)s1 was tested, and the IC50 [1] was 52.6 µM, the IC50 [3] was 47.6 µM and the “inhibition (INH)” value [2] was 14%.

c1coc(-c2nc3ccccc3[nH]2)c1 [FUBERIDAZOLE] was tested, and the IC50 [1] was 106 µM, the IC50 [3] was 103 µM and the “inhibition (INH)” value [2] was 43%.

CNC(=O)c1cc(Oc2ccc(NC(=O)Nc3ccc(Cl)c(C(F)(F)F)c3)cc2)ccn1 [SORAFENIB] was tested, and the IC50 [1] was 4.33 µg/mL and the “inhibition (INH)” value [2] was 95.75%.

With CC/C(=C(\c1ccccc1)c1ccc(OCCN(C)C)cc1)c1ccccc1 [TAMOXIFEN] the “inhibition (INH)” value [2] was 98%.
